Calls of active or inactive are those of the source. The calls are words filed in the database; no cut-off is given here.
Tests used:
[1] = target: T1, Glutamate NMDA receptor (Rattus norvegicus) (UniProt P35439+Q00959+Q00960+Q00961+Q62645+Q8VHN2+Q9R1M7); assay: Binding affinity against dextromethorpin binding site associated with N-methyl-D-aspartate glutamate receptor from rat brain determined using [3H]1 as radioligand.; conditions: concentration not given here
How it was run: (§1)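 Rat brain membranes were the 100000g pellet of the 1000g supernatant, in 50 mM Tris-HCl pH 7.4. [3H]dextromethorphan (5 nM final) was incubated with ~0.3 mg membranes for 20 min at 23 °C, with displacer at 10^-9–10^-5 M. Nonspecific binding was defined with 100 µM unlabelled ligand. Samples were filtered on GF/B in cold Tris/choline chloride/Triton wash and counted by scintillation.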

[2] = target: Glutamate [NMDA] receptor; assay: Inhibition of [3H]1 binding to dextromethorpin binding site of guinea pig microsomal pellet P3 N-methyl-D-aspartate glutamate receptor; parameters: species or system Cavia porcellus
How it was run: (§2)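 Guinea pig brain microsomal P3 fraction (100000g, 60 min pellet) was used in Tris-HCl pH 7.4. [3H]dextromethorphan at 5 nM final was incubated with ~0.5 mg tissue for 20 min at 23 °C, with displacer at 10^-9–10^-5 M. Nonspecific binding was defined with 100 µM unlabelled ligand. Samples were filtered on GF/B in cold Tris/choline chloride/Triton buffer and counted.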

Rattus norvegicus [3] = assay: Anticonvulsant activity was determined in rat supramaximal electroshock (MES) test within a dose range of 15-60 mg/kg after (sc) administration; format: functional
How it was run: (§3)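 The compound was given sc in freshly diluted normal saline at 1-2 mL/kg across the stated dose range, with vehicle-injected controls. MES protection was scored 30 min post-dose, with n = 10 rats. ED50 was derived from the dose-response and reported with 95% confidence limits, in mg/kg and µmol/kg.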

[4] = target: Glutamate [NMDA] receptor; assay: (§4) Binding affinity against dextromethorpin binding site associated with N-methyl-D-aspartate glutamate receptor from guinea pig mitochondrial pellet P2 determined using [3H]1 as radioligand.; format: protein-complex assay, Cavia porcellus
How it was run: (§5)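 Guinea pig brain crude mitochondrial P2 fraction (11500g pellet, De Robertis-based) was used in Tris-HCl pH 7.4. [3H]dextromethorphan at 5 nM final was incubated with ~0.3 mg tissue for 20 min at 23 °C, with displacer at 10^-9–10^-5 M. Nonspecific binding was defined with 100 µM unlabelled ligand. Samples were filtered on GF/B and counted by scintillation.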

Rattus norvegicus [5] = assay: Anticonvulsant activity in rat supramaximal electroshock (MES) test within a dose range of 15-60 mg/kg.; format: functional; how it was run: as §3
Glutamate NMDA receptor [6] = assay: (§6) Binding affinity against PCP binding site associated with N-methyl-D-aspartate glutamate receptor from rat synaptic plasma membrane(SPM) determined using [3H]TCP as radioligand.
How it was run: (§7)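 Crude rat brain synaptic plasma membranes (cerebellum removed, extensively washed) were used in 5 mM Tris-HCl pH 7.4. [3H]TCP at 5 nM final was incubated with ~0.2 mg membranes for 60 min at 23 °C. Nonspecific binding was defined with cold phencyclidine. Samples were filtered on GF/B pre-soaked in 0.5% PEI, washed with 5 mM Tris pH 7.7 and counted.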

Glutamate NMDA receptor [7] = assay: Binding affinity against glycine binding site of N-methyl-D-aspartate glutamate receptor from rat synaptic plasma membrane(SPM) using [3H]glycine; NA = No effect
Rattus norvegicus [8] = assay: Anticonvulsant activity in rat supramaximal electroshock (MES) test expressed as % rats protected at a dose of 12.5-50 mg/kg.; format: functional
How it was run: (§8)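 Rats were given the compound sc in freshly diluted normal saline (DMSO or HCl-assisted dissolution for some compounds) at 1-2 mL/kg. Vehicle-injected controls were run. Rats were tested at 30 min after injection. The read-out is the % of rats protected from convulsion in the MES test at the stated doses, with n = 10 rats.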

[9] = target: T1, Glutamate NMDA receptor (Rattus norvegicus); assay: as §6; conditions: concentration not given here; how it was run: as §7
Glutamate NMDA receptor [10] = assay: Binding affinity against dextromethorpin binding site associated with N-methyl-D-aspartate glutamate receptor from rat brain using [3H]1 as radioligand.; how it was run: as §1
Rattus norvegicus [11] = assay: Anticonvulsant activity in rat supramaximal electroshock (MES) test expressed as % rats protected at a dose of 50 mg/kg.; format: functional; how it was run: as §8
[12] = target: Glutamate [NMDA] receptor; assay: Binding affinity against dextromethorpin binding site associated with N-methyl-D-aspartate glutamate receptor from guinea pig microsomal pellet (P3) using [3H]1 as radioligand.; parameters: species or system Cavia porcellus; how it was run: as §2
Glutamate NMDA receptor [13] = assay: Binding affinity against glycine binding site associated with N-methyl-D-aspartate glutamate receptor from rat synaptic plasma membrane using [3H]glycine as radioligand.
Rattus norvegicus [14] = assay: Anticonvulsant activity in rat supramaximal electroshock (MES) test expressed as % rats protected at a dose of 15-60 mg/kg.; format: functional; how it was run: as §8
Rattus norvegicus [15] = assay: Anticonvulsant activity in rat supramaximal electroshock (MES) test within a dose range of 15-60 mg/kg administered subcutaneously; format: functional; conditions: sc; how it was run: as §3
Glutamate NMDA receptor [16] = assay: Binding affinity against dextromethorpin binding site of N-methyl-D-aspartate glutamate receptor from rat brain using [3H]1; how it was run: as §1
Rattus norvegicus [17] = assay: Anticonvulsant activity in rat supramaximal electroshock (MES) test expressed as % rats protected at a dose of 25-100 mg/kg.; format: functional; how it was run: as §8
[18] = target: T2, Glutamate [NMDA] receptor (Homo sapiens) (UniProt Q05586+Q12879+Q13224+O15399+O60391+Q14957+Q8TCU5); assay: as §4; format: functional; conditions: Cavia porcellus; target entry is the homologue from another species; concentration not given here; how it was run: as §5
Rattus norvegicus [19] = assay: Anticonvulsant activity in rat supramaximal electroshock (MES) test expressed as % rats protected at a dose of 2.5-50 mg/kg.; format: functional; how it was run: as §8
[20] = target: T2, Glutamate [NMDA] receptor (Homo sapiens); assay: Binding affinity against dextromethorpin binding site associated with N-methyl-D-aspartate glutamate receptor from guinea pig microsomal pellet P3 determined using [3H]1 as radioligand.; conditions: Cavia porcellus; target entry is the homologue from another species; concentration not given here; how it was run: as §2
[21] = target: T1, Glutamate NMDA receptor (Rattus norvegicus); assay: Binding affinity against glycine binding site associated with N-methyl-D-aspartate glutamate receptor from rat synaptic plasma membrane(SPM) determined using [3H]glycine as radioligand.;NA = No effect
[22] = target: T1, Glutamate NMDA receptor (Rattus norvegicus); assay: Binding affinity against PCP binding site associated with N-methyl-D-aspartate glutamate receptor from rat synaptic plasma membrane(SPM) determined using [3H]TCP as radioligand.;NA = No effect; conditions: concentration not given here; how it was run: as §7
Rattus norvegicus [23] = assay: Anticonvulsant activity in rat supramaximal electroshock (MES) test expressed as % rats protected at a dose of 1.25-10 mg/kg.; format: functional; how it was run: as §8
Rattus norvegicus [24] = assay: Anticonvulsant activity in rat supramaximal electroshock (MES) test expressed as % rats protected at a dose of 25-50 mg/kg.; format: functional; how it was run: as §8

Structure (SMILES) | IC50 [2] [nM] | IC50 [4] [nM] | ED50 (Rattus norvegicus [5]) [µmol/kg] | IC50 (Glutamate NMDA receptor [7]) | inhibition [9] [%] | IC50 (Glutamate NMDA receptor [16]) [nM] | other results
CN1CCC23CCCCC2C1Cc1ccc(N)cc13 (stereo unspecified) | 4400 | 6400 | 76 | Not Active |  |  | inhibition [1]: 45%; ED50 (Rattus norvegicus [3]): 25 mg/kg; IC50 (Glutamate NMDA receptor [6]): 7800 nM; Protection (Rattus norvegicus [8]): 100%
CN1CCC23CCCCC2C1Cc1ccc(OCc2ccccc2)cc13 (stereo unspecified) |  | 270 |  |  | 39 |  | IC50 (Glutamate NMDA receptor [10]): 3100 nM; Protection (Rattus norvegicus [11]): 30%; IC50 [12]: 150 nM; IC50 (Glutamate NMDA receptor [13]): Not Active
COc1ccc2c(c1)C13CCCCC1C(C2)N(C)CC3 (stereo not drawn) [RACEMETHORPHAN] | 490 | 240 | 109 | Not Active |  |  | Protection (Rattus norvegicus [14]): 70%; ED50 (Rattus norvegicus [15]): 38 mg/kg
CN1CCC23CCCCC2C1Cc1ccccc13 (stereo unspecified) | 1000 | 1700 |  | Not Active | 53 | 1300 | Protection (Rattus norvegicus [17]): 0%
CN1CCC23CCCCC2C1Cc1ccc(Oc2nc(-c4ccccc4)nc4ccccc24)cc13 (stereo unspecified) |  |  |  |  |  |  | inhibition [18]: 25%; inhibition [1]: 19%; Protection (Rattus norvegicus [19]): 10%; inhibition [20]: 50%; inhibition [21]: inactive
CC(C)Oc1ccc2c(c1)C13CCCCC1C(C2)N(C)CC3 (stereo unspecified) | 120 | 150 | 9.4 | Not Active |  | 880 | inhibition [22]: 59%; ED50 (Rattus norvegicus [15]): 3.9 mg/kg; Protection (Rattus norvegicus [23]): 90%
CNc1ccc2c(c1)C13CCCCC1C(C2)N(C)CC3 (stereo unspecified) | 1300 | 480 |  | Not Active | 43 | 3600 | Protection (Rattus norvegicus [17]): 0%
CN1CCC23CCCCC2C1Cc1ccc(N=C=S)cc13 (stereo unspecified) | 170 | 440 |  | Not Active | 60 | 1500 | Protection (Rattus norvegicus [24]): 0%

From ChEMBL document CHEMBL1126312, “Synthesis and evaluation of 3-substituted 17-methylmorphinan analogs as potential anticonvulsant agents” (J Med Chem, 1992)
